Assay: Toxicity liver stage against HepG2, at 10uM
Type: cell-based
Design: test concentration 10 uM, cell line HepG2-A16-CD81EGFP
Details: human, HepG2-A16-CD81EGFP cells; read-out: INHIBITION
How it was run: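 Uninfected HepG2-A16-CD81EGFP cells, 3 × 10^3 per well, 1536-well, plated on prespotted compound at 10 μM final, parasite-free screening media added to match infected plates; puromycin 10 μM positive, DMSO 0.5% negative; run in parallel with 48 h PbLuc assay at 37 °C, 5% CO2; viability by CellTiter-Glo luminescence, normalized to controls.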

Compound	cytotoxicity at 10 µM
COc1nn(C)cc1C(=O)NCC1(O)CCOCC1	-14.7%
CC(C)(C)C(=O)NCc1cnn2ccccc12	-10.6%
CCN1C[C@@H]2CN(C(=O)C3CC=CC3)C[C@@H]2C1=O	2.35%
CC1N(CC2CC2)C(=O)COC12CCN(C(=O)c1cnccn1)CC2 (configuration not stated)	-2.57%
CC(C)NC(=O)C1CCC2(CCN(c3ncccn3)CC2)CO1 (configuration not stated)	0.442%
O=C(COc1coc(CN2CCCCC2)cc1=O)c1ccccc1	8.44%
Cc1noc([C@@]23CCO[C@@H]2CCN(C(=O)C2CCOCC2)C3)n1	1.68%
CC(=O)N1CC[C@H]2OCC[C@@]2(C(=O)NCc2ccco2)C1	0.253%
COc1cccc(S(=O)(=O)N2CCn3cnc(COCC4CC4)c3C2)c1	-18.9%
CC(Cn1cc(Br)cn1)C(=O)Nc1ccn(C)n1 (configuration not stated)	-4.49%
CCNC(=O)[C@H]1CN(Cc2ccccc2)C[C@@H]1C(=O)c1ccccc1	3.08%
Cc1nn(C)c(C)c1-c1ccc(=O)n(C(C)C(=O)NCc2ccco2)n1 (configuration not stated)	6.93%
c1cc(C2CN(C3CCCCC3)C2)n[nH]1	4.18%
CNC(=O)CCc1cc(C2CCN(c3cnccn3)CC2)nc(C)n1	-4.65%
CNC(=O)CCc1cc(C)nc(C2CCN(C3CCCCC3)CC2)c1	4.54%
COc1ccccc1C1CNCCN1C(=O)c1ccc(F)cc1 (configuration not stated)	0.57%
Nc1nccc(C2CCN(CCO)C2)n1 (configuration not stated)	0.51%
CNc1cccc(C2CCCN(Cc3ncc[nH]3)C2)n1 (configuration not stated)	-18%
CC(=O)N1CCCC(c2ccccn2)C1 (configuration not stated)	-23.7%
NC(=O)C1(c2cnccn2)CCCN1Cc1cccc(Cl)c1 (configuration not stated)	-2.5%
CCOc1cccnc1C(=O)N1CCCN(c2nc(C)cs2)CC1	5.6%
O=C(Cc1cccc(F)c1F)NC1COc2ccccc2C1=O (configuration not stated)	10.4%
Cc1cnn(CC(=O)Nc2cc(-n3nnnc3C3CC3)ccc2F)c1	-5.46%

Compound	cytotoxicity at 10 µM
CCC(c1ccc(F)cc1)S(=O)(=O)CCO (configuration not stated)	-136%
COCCN(Cc1ccc(C)o1)C(=O)Nc1ncc(C)s1	10%
Cc1nsc(N2CCCN(C(=O)CCc3ccsc3)CC2)n1	3.8%
N#Cc1cccc(S(=O)(=O)N(CC2CCC2)c2cn[nH]c2)c1	10.9%
CCc1noc(C(C)N2CCCN(Cc3noc(C4CC4)n3)CC2)n1 (configuration not stated)	-6.87%
CC(CNC(=O)OC(C)(C)C)N(C)C(=O)COc1ccccc1C#N (configuration not stated)	1.39%
O=C(NCCCn1cccn1)c1nc2ccccc2[nH]1	-7.16%
CC(C)NC(=O)NC(C)c1nc(-c2ccccc2)cs1 (configuration not stated)	-11.1%
CC(C)CCC(=O)NCc1ccc(N2CCCCC2)cc1	7.89%
O=C(c1sccc1C1CC1)N1CCCN(c2cccnn2)CC1	-8.67%
Cc1ccc(-n2cc(C(=O)N3CCn4c(C)nnc4C3)nn2)cc1	-141%
CCOCC(=O)Nc1cc(C)cnc1OC	4.04%
N#Cc1ccc(OCCn2cccn2)cc1	11.2%
COc1ccccc1-c1cc(NC(=O)COCC2CC2)[nH]n1	-116%
COc1ccc(C(N)=O)cc1NCc1ncc(C(C)(C)C)o1	-8.2%
CC(O)CN1CCC(CNCc2ccc(C#N)cc2)CC1 (configuration not stated)	8.83%
COC(=O)CNC(=O)C12CCC(=O)N1c1cc(Cl)ccc1S2 (configuration not stated)	-0.748%
CCn1nc2c(cc1=O)CN(Cc1nc(N)c3ccccc3n1)CC2	-5.59%
COCC(=O)N1CC(C(=O)NCC2CC2)C2(CCOCC2)C1 (configuration not stated)	-105%
Cc1noc([C@]23COC[C@H]2CN(C(=O)N2CCCC2)C3)n1	-103%
Cn1cccc1C(=O)N1CCO[C@@H]2CN(Cc3ccco3)C[C@@H]2C1	-97.3%
CNC(=O)NCC1CCC2(CCN(c3ncccn3)CC2)CO1 (configuration not stated)	-107%
O=C(c1ccno1)N1CCn2cc(CN3CCCCC3)nc2C1	-77.2%

Compound	cytotoxicity at 10 µM
C[C@@H]1C[C@@H]2CCN(Cc3ccncc3)C[C@H]2O1	-72.9%
O=C(c1cnccn1)N1CCN2C[C@H](Oc3cccnc3)C[C@H]2C1	4.62%
C[C@H]1C[C@@H]2CCN(Cc3ccccn3)C[C@H]2O1	5.66%
COC(C)(C)C(=O)N1Cc2cnc(C(C)(C)C)nc2C1	-121%
COc1cccc(OCCc2cncc(C(N)=O)c2)c1	-135%
CCC1CN(C(=O)c2cc(CN(C)CCc3ccccc3)on2)CCO1 (configuration not stated)	-4.12%
Cc1ccnc(N2CCCC(c3nccn3C(C)C)C2)n1 (configuration not stated)	-9.63%
Cc1nc(CN(C)Cc2csc(-c3cccs3)n2)co1	-6.06%
Cc1oc(-c2cccc(F)c2F)nc1CN(C)CCC(C)(C)O	-4.47%
CCC(Nc1nc(C(C)C)nc2c1cnn2C)c1ccc(O)cc1 (configuration not stated)	-51.2%
Cc1nc(NCC(O)CN2CCCCCC2)c2c(C)noc2n1 (configuration not stated)	-5.78%
CCCN1CCCn2nc(CNC(=O)CC3CCS(=O)(=O)C3)cc2C1 (configuration not stated)	-2.1%
NC(=O)C1CCCN(c2ncnc3c2Cc2ccccc2OC3)C1 (configuration not stated)	-5.64%
CN1CCCN(c2cnn(Cc3ccc(C(C)(C)C)cc3)c(=O)c2)CC1	11.1%
CC(=O)NCCC1CCCCN1S(=O)(=O)c1cccc(Cl)c1 (configuration not stated)	-125%
Cc1nn(C)c(C)c1NC(=O)c1cccc(CN2C[C@H]3CC[C@@H](C2)N3)c1	-0.277%
CCOc1ccc(Cl)cc1C(C(=O)O)N1CCC(CO)CC1 (configuration not stated)	2.93%
CC(=O)NCCc1cn(-c2cc(F)ccc2C)cn1	-1.47%
CC(C)c1nc(CN(C)Cc2ncccc2C(=O)O)cs1	-15.3%
O=C(CCc1nc(Cl)n[nH]1)N[C@H]1CC[C@H]1NC1Cc2ccccc2C1	-1.74%
O=C(NCCN1CCNC1=O)c1cnc(-c2cccnc2)nc1	-0.885%
CC(C)c1ncc(S(C)(=O)=O)c(C2CCCNC2)n1 (configuration not stated)	-1.34%
COC(=O)CCC(=O)N1CCc2[nH]nc(-c3ccc(F)c(F)c3)c2C1	0.604%

Compound	cytotoxicity at 10 µM
CCc1nc(CC(=O)N2CCCC2c2c(C)nn(C)c2OC)cs1 (configuration not stated)	-2.17%
Cc1cc(C)n(CC2CN(CC3CCCC3)CCO2)n1 (configuration not stated)	-16.4%
Cc1ccc(CS(=O)(=O)CC(=O)NCCCOC(C)C)cc1	-2.9%
COC(=O)C(NC(=O)CC(C)C)c1cc(F)ccc1F (configuration not stated)	-0.481%
COc1ccccc1CC(=O)NS(=O)(=O)c1ccc(C#N)cc1	-10.4%
C1CC(c2noc(C3CC3)n2)N(Cc2nnc(C3CC3)o2)C1 (configuration not stated)	-5.83%
CC(=O)NC1CCCN(C(=O)NCCOc2ccc3c(c2)OCO3)C1 (configuration not stated)	-31%
CC(C)c1cc(C(=O)N2CCCC(n3cncn3)C2)n[nH]1 (configuration not stated)	-11.9%
O=C(CCc1c(F)cccc1F)N1CCCCC1Cn1cccn1 (configuration not stated)	-11.1%
CCn1cnnc1CNC(=O)N1CCN(CC(C)C)CC1	9.18%
CCOc1ncccc1C(=O)N(C)C1CCN(c2ccccn2)CC1	-18.7%
Cc1ccoc1C(=O)N1CCCN(Cc2cnn(C)c2)CC1	-11.1%
CCn1cc(CN2CCCN(C(=O)c3c(C)oc(C)c3C)CC2)cn1	-8.89%
CCC(O)CN1CCN(C(=O)Cc2nc(-c3ccco3)oc2C)CC1 (configuration not stated)	-2.94%
Cc1nnc(NC(=O)CN2CCCC(Cn3cncn3)C2)s1 (configuration not stated)	1.71%
Cc1cnn(CC2CN(CC(=O)N3CCc4ccccc43)CCO2)c1 (configuration not stated)	-0.77%
Cc1nc(C(=O)N2CCCC2c2c(C)nn(C)c2C)ccc1C#N (configuration not stated)	-6.16%
O=C(CCc1ccccc1F)NS(=O)(=O)c1ccc2c(c1)OCCCO2	-3.2%
Cc1cc(C)n(C2CN(CC(=O)N3CCOCC3)C2)n1	-3.2%
CCc1nc(C)c(C(=O)NCCN2CCC(C)CC2)s1	-5.6%
CCN(Cc1ccc2c(c1)OCCO2)C(=O)NCc1nc(C)cs1	1.47%
Cc1nnc(N2CCC(CNC(=O)OC(C)(C)C)CC2)c(C#N)c1C	2.6%
Cc1ccc(CN(CCN(C)C)Cc2ccnn2C2CCCCO2)o1 (configuration not stated)	0.267%

Compound	cytotoxicity at 10 µM
Cc1cccc(CN2CCC(c3csc4nccn34)CC2)n1	1.54%
O=C(C1CN(Cc2ccsc2)Cc2ccnn2C1)N1CCCC1 (configuration not stated)	-6.93%
COCCC(=O)N1CC2(CCN(Cc3cccc(Cl)c3)CC2)C1	5.63%
CCN(CC)c1ncc2c(c1C(=O)O)CCN(C1CCOC1)C2 (configuration not stated)	15.7%
O=C(NC1CC1)N1CCc2ncc(CN3CCOCC3)n2CC1	-76.5%
C1CN(CC2CC2)C(COCC2CC2)c2nnn(CC3CC3)c21 (configuration not stated)	-3.66%
Cn1cnc2c1C(COCc1ccccc1)N(Cc1ccncc1)CC2 (configuration not stated)	-1.99%
Cc1ccc(CN2CCOC3(CCN(C(=O)N4CCCC4)CC3)C2)cc1	5.7%
CCOC1COC2(CCN(c3ccccn3)CC2)C1 (configuration not stated)	3.77%
O=C(NCc1ccco1)[C@H]1COC[C@H]2CN(Cc3ccccn3)C[C@H]21	-72.4%
Cc1cnnn1Cc1ncn2c1CN(Cc1cccs1)CCC2	3.58%
CC(C)OCc1ncn2c1CN(Cc1cccs1)CCC2	8.44%
CC(NCc1ccncc1)c1ccc(N2CCN(C)CC2)c(F)c1 (configuration not stated)	27.8%
Cc1ccc(N2CC3(CCN(Cc4nccn4C)C3)CC2=O)s1 (configuration not stated)	-81.9%
c1cc(C2CC2)n2cnc(C3CN(Cc4nccs4)CCO3)c2c1 (configuration not stated)	1.49%
O=C(CC1CC1)N1C[C@@H]2CCN(c3cnccn3)C[C@@H]2C1	5.03%
CCN1CCO[C@@H]2CN(S(=O)(=O)c3cccs3)CC[C@@H]2C1	4.82%
CN(C)Cc1noc2c1CN(Cc1ccsc1)CC2	-2.88%
CC(c1ccccc1)n1cc2nc(N(C)C)[nH]cc-2c1=O (configuration not stated)	-25.5%
Cn1nc(Br)c2c(NCCN)ncnc21	20.2%
